# According to ChEMBL document CHEMBL3600329, “Synthesis, biological profiling and mechanistic studies of 4-aminoquinoline-based heterodimeric compounds with dual trypanocidal-antiplasmodial activity” (Bioorg Med Chem, 2015):
# How the values were obtained:
# [1] = Selectivity index, ratio of IC50 for rat L6 cells to IC50 for chloroquine-resistant Plasmodium falciparum K1; type: toxicity, cell-based; details: read-out: Ratio IC50
# Summary of the method: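 IC50 ratio, L6 over P. falciparum K1. L6 cells seeded at 1×10^4 mL⁻¹ with compound, 6 days at 37 °C, resazurin added, fluorescence after 8 h. Parasites in A+ erythrocytes (2.5% haematocrit, 1% parasitaemia) with twofold dilutions, 48 h at 37 °C in low-oxygen gas; growth read by LDH activity at 550 nm.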
# L6 = assay: Cytotoxicity against rat L6 cells assessed as inhibition of cell growth after 6 days by Spectramax fluorescence plate reader analysis; type: cell-based; details: L6, 144 h
# Summary of the method: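 L6 rat skeletal myoblasts seeded at 1×10^4 mL⁻¹ in growth medium containing a range of compound concentrations, incubated 6 days at 37 °C; resazurin added, fluorescence read after a further 8 h. IC50 = concentration inhibiting growth by 50%; mean of triplicate experiments ± SEM.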
# [2] = Selectivity index, ratio of IC50 for rat L6 cells to IC50 for bloodstream form of Trypanosoma brucei 221; type: toxicity, cell-based; details: read-out: Ratio IC50
# Summary of the method: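 IC50 ratio, L6 over T. brucei. L6 cells seeded at 1×10^4 mL⁻¹ with compound, 6 days at 37 °C, then resazurin, 8 h more, fluorescence read. Log-phase bloodstream T. brucei 221 in modified Iscove's medium at 0.25 × 105 mL⁻¹, compound range in triplicate, 37 °C; resazurin at 48 h, read after 16 h more.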
# Plasmodium falciparum = assay: Antiplasmodial activity against chloroquine-resistant Plasmodium falciparum K1 infected in human A+ erythrocytes assessed as inhibition of parasite growth after 48 hrs by LDH assay; type: functional, organism-based; details: K1, 48 h
# Summary of the method: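 Ring-stage cultures in human A+ erythrocytes (RPMI 1640, A+ serum, D-glucose), 2.5% haematocrit, 1% parasitaemia; twofold serial dilutions in duplicate, DMSO ≤0.5% final. 48 h at 37 °C under 93% N2/3% O2/4% CO2. Growth read as lactate dehydrogenase activity (APAD, lactate, diaphorase, NBT; 550 nm); % inhibition vs controls; IC50 by linear regression; mean of triplicate experiments.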
# Acetylcholinesterase = Acetylcholinesterase (Homo sapiens, UniProt P22303); assay: Inhibition of human recombinant AChE using acetylthiocholine iodide as substrate preincubated with enzyme for 20 mins prior to substrate addition by Ellman's method
# Summary of the method: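 Ellman assay in 0.1 M phosphate buffer pH 8.0 with hAChE 0.02 u/mL and 333 µM DTNB. At least 10 inhibitor concentrations, in duplicate, preincubated 20 min at 37 °C. Then 450 µM acetylthiocholine iodide, 5 min at 37 °C; absorbance at 414 nm against an uninhibited sample. IC50 by non-linear regression; mean ± S.E.M. of at least 4 experiments.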
# Trypanosoma brucei = assay: Trypanocidal activity against bloodstream form of Trypanosoma brucei 221 assessed as inhibition of parasite growth at pH 7.4 after 48 hrs by Spectramax plate reader analysis; type: functional, organism-based; details: Trypanosoma brucei, 221, 48 h
# Summary of the method: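 Bloodstream-form T. brucei strain 221 grown at 37 °C in modified Iscove's medium; log-phase cells diluted to 0.25 × 10^5 mL⁻¹, exposed to a range of compound concentrations in triplicate at 37 °C. Resazurin added after 48 h, read after a further 16 h. IC50 and IC90 = concentrations inhibiting growth 50% and 90%; mean of triplicate experiments ± SEM.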
# [3] = Permeability by PAMPA-BBB assay; type: ADME; details: read-out: Peff
# Summary of the method: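 Parallel artificial membrane permeation through porcine brain lipid extract, using PBS:EtOH 70:30; effective permeability Pe reported as mean ± SD of three independent experiments.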
# [4] = Inhibition of beta-haematin formation by microplate reader analysis relative to hemin; type: physicochemical
# Summary of the method: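 Haemin chloride (8 mM stock in DMSO) mixed with serial compound dilutions (0.5-32 mM) in 25% DMSO; formation initiated with 8 M acetate buffer pH 5.0, 18 h at 37 °C. Pellets washed with DMSO, β-haematin dissolved in 0.1 M NaOH, OD 400 nm read versus drug-free controls; BHIA50 expressed as compound equivalents relative to haemin, by linear regression.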
# Sequence of Acetylcholinesterase (P22303 whole entry): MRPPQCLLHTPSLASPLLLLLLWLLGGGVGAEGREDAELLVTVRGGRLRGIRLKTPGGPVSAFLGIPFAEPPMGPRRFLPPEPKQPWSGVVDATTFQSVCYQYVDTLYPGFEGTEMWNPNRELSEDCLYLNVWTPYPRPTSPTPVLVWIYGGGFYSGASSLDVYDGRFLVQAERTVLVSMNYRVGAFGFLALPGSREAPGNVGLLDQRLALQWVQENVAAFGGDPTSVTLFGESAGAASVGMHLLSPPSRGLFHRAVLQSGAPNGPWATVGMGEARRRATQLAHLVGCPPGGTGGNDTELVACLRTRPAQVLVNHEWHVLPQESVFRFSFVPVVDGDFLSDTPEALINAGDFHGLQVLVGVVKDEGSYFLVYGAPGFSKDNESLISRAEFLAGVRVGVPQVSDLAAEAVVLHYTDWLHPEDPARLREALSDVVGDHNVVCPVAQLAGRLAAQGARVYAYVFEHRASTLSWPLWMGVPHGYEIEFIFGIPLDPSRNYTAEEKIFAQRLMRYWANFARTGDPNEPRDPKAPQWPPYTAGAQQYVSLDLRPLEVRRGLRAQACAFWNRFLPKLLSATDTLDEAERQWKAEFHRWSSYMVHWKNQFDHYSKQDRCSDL
IC50 [4] [equiv],SMILES,selectivity ratio [1],IC50 (L6) [nM],selectivity ratio [2],IC50 (Plasmodium falciparum) [nM],IC50 (Acetylcholinesterase) [nM],IC50 (Trypanosoma brucei) [nM],IC90 (Trypanosoma brucei) [nM],Papp [3] [×10⁻⁶ cm/s]
–,CC1=CC2Cc3nc4ccccc4c(NCCCCCCCCCCNc4c5c(nc6cc(Cl)ccc46)CCCC5)c3C(C1)C2 (configuration not stated),0.25,1110,3.3,4360,1.48,340,430,17.2
–,COc1cc2c(cc1OC)CC(CC1CCN(CCNc3c4c(nc5cc(Cl)ccc35)CCCC4)CC1)C2,< 0.31,2420,2.5,> 7720,–,970,2390,–
–,COc1cc2c(cc1OC)C(=O)C(CC1CCN(CCNc3c4c(nc5cc(Cl)ccc35)CCCC4)CC1)C2 (configuration not stated),< 0.62,< 3000,< 10,4860,–,300,680,–
–,COc1cc2c(cc1OC)CC(CC1CCN(CCNc3c4c(nc5cc(Cl)ccc35)CC3C=C(C)CC4C3)CC1)C2 (configuration not stated),< 1,6760,14,> 7010,–,490,1180,–
–,CCC1=C[C@@H]2Cc3nc4cc(Cl)ccc4c(NCCN4CCC(CC5Cc6cc(OC)c(OC)cc6C5)CC4)c3[C@H](C1)C2,< 0.89,6290,22,> 7050,–,290,720,–
–,CC1=CC2Cc3nc4ccccc4c(NCCCCCCCCCCNc4c5c(nc6ccccc46)CCCC5)c3C(C1)C2 (configuration not stated),< 0.29,< 1000,< 4.2,3500,6.46,240,310,6.3
–,CC1=CC2Cc3nc4cc(Cl)ccc4c(NCCCCCCCCNc4c5c(nc6cc(Cl)ccc46)CCCC5)c3C(C1)C2 (configuration not stated),< 0.14,970,5.7,> 7140,–,170,460,–
–,COc1cc2c(cc1OC)C(=O)C(CC1CCN(CCCNc3c4c(nc5ccccc35)CCCC4)CC1)C2 (configuration not stated),–,< 1000,< 3.6,–,–,280,620,–
–,CCC1=C[C@@H]2Cc3nc4cc(Cl)ccc4c(NCCCN4CCC(CC5Cc6cc(OC)c(OC)cc6C5)CC4)c3[C@H](C1)C2,2.7,2150,8.3,810,–,260,1330,–
–,CC1=CC2Cc3nc4ccccc4c(NCCCCCCCCCCCCNc4c5c(nc6ccccc46)CCCC5)c3C(C1)C2 (configuration not stated),< 0.14,< 1000,< 4.8,> 7300,10.1,210,280,7.3
–,CC1=CC2Cc3nc4cc(Cl)ccc4c(NCCCN(C)CCCNc4c5c(nc6ccccc46)CCCC5)c3C(C1)C2 (configuration not stated),< 2.3,< 1000,< 3.1,430,–,320,450,–
–,CC1=CC2Cc3nc4cc(Cl)ccc4c(NCCCCCCCNc4c5c(nc6cc(Cl)ccc46)CCCC5)c3C(C1)C2 (configuration not stated),< 0.44,< 3000,< 11,> 6880,–,270,430,–
–,CC1=CC2Cc3nc4cc(Cl)ccc4c(NCCCCCCCCCNc4c5c(nc6cc(Cl)ccc46)CCCC5)c3C(C1)C2 (configuration not stated),< 5.9,40000,167,> 6820,–,240,520,–
–,CC1=CC2Cc3nc4ccccc4c(NCCCCCCCCCCCCNc4c5c(nc6cc(Cl)ccc46)CCCC5)c3C(C1)C2 (configuration not stated),< 0.4,2740,5,> 6900,3.66,550,750,11
–,CC1=C[C@@H]2Cc3nc4cc(Cl)ccc4c(NCCCCCCCNc4c5c(nc6ccccc46)CCCC5)c3[C@H](C1)C2,< 2.2,< 1000,< 3.4,460,–,290,490,–
–,CC1=CC2Cc3nc4cc(Cl)ccc4c(NCCCCCCCCCCCCNc4c5c(nc6cc(Cl)ccc46)CCCC5)c3C(C1)C2 (configuration not stated),< 0.85,5580,9.5,> 6600,3.46,590,770,16.8
–,CC1=CC2Cc3nc4cc(Cl)ccc4c(NCCCCCCNc4c5c(nc6cc(Cl)ccc46)CCCC5)c3C(C1)C2 (configuration not stated),0.25,1100,2,4400,–,560,790,–
–,CC1=CC2Cc3nc4cc(Cl)ccc4c(NCCCN(C)CCCNc4c5c(nc6cc(Cl)ccc46)CCCC5)c3C(C1)C2 (configuration not stated),< 1.9,< 1000,< 3.6,520,–,280,400,–
–,CCC1=CC2Cc3nc4cc(Cl)ccc4c(NCCN4CCC(CC5Cc6cc(OC)c(OC)cc6C5)CC4)c3C(C1)C2 (configuration not stated),< 0.5,3550,12,> 7140,–,290,700,–
–,CC1=CC2Cc3nc4cc(Cl)ccc4c(NCCCCCCCCCCNc4c5c(nc6cc(Cl)ccc46)CCCC5)c3C(C1)C2 (configuration not stated),1.3,2630,15,2100,–,170,490,–
–,CC1=CC2Cc3nc4cc(Cl)ccc4c(NCCCCCCCCCCNc4c5c(nc6ccccc46)CCCC5)c3C(C1)C2 (configuration not stated),–,1670,12,–,–,140,480,–
–,CC1=CC2Cc3nc4cc(Cl)ccc4c(NCCCCCCNc4c5c(nc6ccccc46)CCCC5)c3C(C1)C2 (configuration not stated),0.39,1170,2.5,2990,–,470,660,–
> 4,CN(C)[C@@H]1C(O)=C(C(N)=O)C(=O)[C@@]2(O)C(O)=C3C(=O)c4c(O)cccc4[C@@](C)(O)[C@H]3C[C@@H]12 [TETRACYCLINE],–,–,–,–,–,–,–,–
–,CC1=CC2Cc3nc4cc(Cl)ccc4c(NCCCCCCCNc4c5c(nc6ccccc46)CCCC5)c3C(C1)C2 (configuration not stated),< 2.1,< 1000,< 4.2,470,–,240,430,–
–,CC1=CC2Cc3nc4cc(Cl)ccc4c(NCCCCCCCCCCCCNc4c5c(nc6ccccc46)CCCC5)c3C(C1)C2 (configuration not stated),< 0.15,1040,3,> 6900,1.92,350,520,10.8
–,COc1cc2c(cc1OC)C(=O)C(CC1CCN(CCNc3c4c(nc5ccccc35)CCCC4)CC1)C2 (configuration not stated),< 0.37,< 3000,< 7.3,> 8150,–,410,880,–
–,CC1=C[C@H]2Cc3nc4cc(Cl)ccc4c(NCCCCCCCNc4c5c(nc6ccccc46)CCCC5)c3[C@@H](C1)C2,2.1,730,3.5,350,–,210,420,–
–,COc1cc2c(cc1OC)CC(CC1CCN(CCNc3c4c(nc5ccccc35)CCCC4)CC1)C2,< 1.2,< 3000,< 7.9,2600,–,380,790,–
0.14,CCN(CC)CCCC(C)Nc1ccnc2cc(Cl)ccc12 (configuration not stated) [CHLOROQUINE],–,–,–,–,–,–,–,–
